ChEMBL document CHEMBL4622841, “Structural modifications of indolinones bearing a pyrrole moiety and discovery of a multi-kinase inhibitor with potent antitumor activity” (Bioorg Med Chem, 2020)
pIC50: −log10 of the molar value. Activity calls are given as the source filed them. The calls are words filed in the database; no cut-off is given here.

Key:
[1] = test system: HT-29; test: Antitumor activity against human HT-29 cells xenografted in nu/nu mouse assessed as tumour growth inhibition at 100 mg/kg, po qd for 18 days and measured twice per week by vernier caliper method; type: functional; details: HT-29, po, 432 h, read-out: TGI
[2] = target: Cyclin-dependent kinase 4 (Homo sapiens, UniProt P11802); test: Inhibition of CDK4 (unknown origin) at 1 uM using FAM-labeled peptide and ATP as substrate preincubated for 10 mins followed by substrate addition measured after 1 hr by mobility shift assay
[3] = test system: HT-29; test: Inhibition of colony formation in human HT-29 cells at 1 uM measured after 14 days by crystal violet staining-based assay; type: functional, cell-based
Summary of the method: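 HT-29 cells exposed to compound for 14 days and colonies counted. Read-out is colony formation rate relative to vehicle, given as mean ± SEM. Significance versus the vehicle group was tested by unpaired two-tailed Student's t-test.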

[4] = test system: MKN-74; test: Induction of apoptosis in human MKN74 cells incubated for 72 hrs by Annexin-V-FITC/propidium iodide staining-based flow cytometric analysis; type: functional, cell-based
[5] = test system: MKN-74; test: Induction of apoptosis in human MKN74 cells assessed as late apoptotic cells at 0.3 uM incubated for 72 hrs by Annexin-V-FITC/propidium iodide staining-based flow cytometric analysis (reference value: 12.42%); type: functional
[6] = test system: HepG2; test: Inhibition of colony formation in human HepG2 cells at 1 uM measured after 14 days by crystal violet staining-based assay; type: functional, cell-based
Summary of the method: (§1)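 Cells plated and exposed to test agent at a range of concentrations for 14 days, then colonies counted. Colony formation expressed relative to vehicle-treated cells as mean ± SEM. Significance versus vehicle by unpaired two-tailed Student's t-test.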

[7] = test system: HUVEC; test: Induction of apoptosis in human HUVEC cells assessed as late apoptotic cells at 1 uM incubated for 48 hrs by Annexin-V-FITC/propidium iodide staining-based flow cytometric analysis (reference value: 3.48%); type: functional
[8] = test system: MKN-74; test: Induction of apoptosis in human MKN74 cells assessed as early apoptotic cells at 0.3 uM incubated for 72 hrs by Annexin-V-FITC/propidium iodide staining-based flow cytometric analysis (reference value: 1.98%); type: functional
[9] = target: Vascular endothelial growth factor receptor 1 (Homo sapiens, UniProt P17948); test: Inhibition of GST-tagged human recombinant VEGFR1 cytoplasmic domain (781 to 1338 residues) expressed in baculovirus expression system using FAM-labeled peptide and ATP as substrate preincubated for 10 mins followed by substrate addition measured after 1 hr by mobility shift assay
[10] = test system: HUVEC; test: Induction of apoptosis in human HUVEC cells assessed as late apoptotic cells at 0.3 uM incubated for 48 hrs by Annexin-V-FITC/propidium iodide staining-based flow cytometric analysis (reference value: 3.48%); type: functional
[11] = test system: HepG2; test: Inhibition of receptor tyrosine kinase in human HepG2 cells assessed as reduction in ERK phosphorylation at Thr202/Tyr204 residues at 3 uM after 24 hrs by Western blotting analysis; type: cell-based
Summary of the method: (§2)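 Cells cultured overnight, then treated with compound at different concentrations for 24 h. About 1×10⁶ cells harvested and immunoblotted for p-AKT (Ser473), AKT, p-ERK (Thr202/Tyr204), ERK, with GAPDH as loading control. Detection by chemiluminescence and gel imaging. Blots shown are representative of several experiments.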

[12] = test system: HepG2; test: Induction of apoptosis in human HepG2 cells assessed as late apoptotic cells at 1 uM incubated for 72 hrs by Annexin-V-FITC/propidium iodide staining-based flow cytometric analysis (reference value: 2.89%); type: functional
[13] = test system: HepG2; test: Induction of apoptosis in human HepG2 cells assessed as early apoptotic cells at 0.3 uM incubated for 72 hrs by Annexin-V-FITC/propidium iodide staining-based flow cytometric analysis (reference value: 1.08%); type: functional
[14] = test system: HepG2; test: Inhibition of receptor tyrosine kinase in human HepG2 cells assessed as reduction in AKT phosphorylation at Ser473 residue after 24 hrs by Western blotting analysis; type: cell-based; summary of the method: as §2
[15] = test system: HT-29; test: Induction of apoptosis in human HT-29 cells assessed as late apoptotic cells at 3 uM incubated for 72 hrs by Annexin-V-FITC/propidium iodide staining-based flow cytometric analysis (reference value: 6.12%); type: functional
[16] = test system: MKN-74; test: Inhibition of colony formation in human MKN74 cells at 1 uM measured after 14 days by crystal violet staining-based assay; type: functional; details: MKN-74, 336 h
[17] = target: Fibroblast growth factor receptor 1 (Homo sapiens, UniProt P11362); test: Inhibition of N-terminal GST fused human recombinant FGFR1 cytoplasmic domain (398 to 822 (end) residues) expressed in baculovirus expression system using FAM-labeled peptide and ATP as substrate preincubated for 10 mins followed by substrate addition measured after 1 hr by mobility shift assay
[18] = test system: HepG2; test: Induction of apoptosis in human HepG2 cells incubated for 72 hrs by Annexin-V-FITC/propidium iodide staining-based flow cytometric analysis; type: functional, cell-based
[19] = test system: HUVEC; test: Induction of apoptosis in human HUVEC cells assessed as late apoptotic cells at 3 uM incubated for 48 hrs by Annexin-V-FITC/propidium iodide staining-based flow cytometric analysis (reference value: 3.48%); type: functional
[20] = test system: HT-29; test: Induction of apoptosis in human HT-29 cells incubated for 72 hrs by Annexin-V-FITC/propidium iodide staining-based flow cytometric analysis; type: functional, cell-based
[21] = target: Cyclin-dependent kinase 2 (Homo sapiens, UniProt P24941); test: Inhibition of CDK2 (unknown origin) using FAM-labeled peptide and ATP as substrate preincubated for 10 mins followed by substrate addition measured after 1 hr by mobility shift assay
[22] = test system: HEK-293T; test: Induction of apoptosis in human HEK293T cells by Annexin-V-FITC/propidium iodide staining-based flow cytometric analysis; type: cell-based
[23] = test system: MKN-74; test: Induction of apoptosis in human MKN74 cells assessed as viable cells at 1 uM incubated for 72 hrs by Annexin-V-FITC/propidium iodide staining-based flow cytometric analysis (reference value: 76.84%); type: functional; details: MKN-74, 72 h, read-out: Activity
[24] = test system: HepG2; test: Inhibition of colony formation in human HepG2 cells measured after 14 days by crystal violet staining-based assay; type: functional, cell-based; summary of the method: as §1
[25] = test system: MKN-74; test: Induction of apoptosis in human MKN74 cells assessed as viable cells at 0.3 uM incubated for 72 hrs by Annexin-V-FITC/propidium iodide staining-based flow cytometric analysis (reference value: 76.84%); type: functional; details: MKN-74, 72 h, read-out: Activity
[26] = target: Tyrosine-protein kinase Lyn (Homo sapiens, UniProt P07948); test: Inhibition of LYN (unknown origin) using FAM-labeled peptide and ATP as substrate preincubated for 10 mins followed by substrate addition measured after 1 hr by mobility shift assay
[27] = test system: HepG2; test: Induction of apoptosis in human HepG2 cells assessed as early apoptotic cells at 3 uM incubated for 72 hrs by Annexin-V-FITC/propidium iodide staining-based flow cytometric analysis (reference value: 1.08%); type: functional
[28] = test system: MKN-74; test: Induction of apoptosis in human MKN74 cells assessed as necrotic cells at 1 uM incubated for 72 hrs by Annexin-V-FITC/propidium iodide staining-based flow cytometric analysis (reference value: 6.29%); type: functional
[29] = test system: HUVEC; test: Induction of apoptosis in human HUVEC cells assessed as early apoptotic cells at 1 uM incubated for 48 hrs by Annexin-V-FITC/propidium iodide staining-based flow cytometric analysis (reference value: 3.63%); type: functional
[30] = Intrinsic clearance in mouse liver microsomes; type: ADME, Microsome; details: read-out: CLH

Fibroblast growth factor receptor 1, sequence (P11362 whole entry, the tested form may be a part): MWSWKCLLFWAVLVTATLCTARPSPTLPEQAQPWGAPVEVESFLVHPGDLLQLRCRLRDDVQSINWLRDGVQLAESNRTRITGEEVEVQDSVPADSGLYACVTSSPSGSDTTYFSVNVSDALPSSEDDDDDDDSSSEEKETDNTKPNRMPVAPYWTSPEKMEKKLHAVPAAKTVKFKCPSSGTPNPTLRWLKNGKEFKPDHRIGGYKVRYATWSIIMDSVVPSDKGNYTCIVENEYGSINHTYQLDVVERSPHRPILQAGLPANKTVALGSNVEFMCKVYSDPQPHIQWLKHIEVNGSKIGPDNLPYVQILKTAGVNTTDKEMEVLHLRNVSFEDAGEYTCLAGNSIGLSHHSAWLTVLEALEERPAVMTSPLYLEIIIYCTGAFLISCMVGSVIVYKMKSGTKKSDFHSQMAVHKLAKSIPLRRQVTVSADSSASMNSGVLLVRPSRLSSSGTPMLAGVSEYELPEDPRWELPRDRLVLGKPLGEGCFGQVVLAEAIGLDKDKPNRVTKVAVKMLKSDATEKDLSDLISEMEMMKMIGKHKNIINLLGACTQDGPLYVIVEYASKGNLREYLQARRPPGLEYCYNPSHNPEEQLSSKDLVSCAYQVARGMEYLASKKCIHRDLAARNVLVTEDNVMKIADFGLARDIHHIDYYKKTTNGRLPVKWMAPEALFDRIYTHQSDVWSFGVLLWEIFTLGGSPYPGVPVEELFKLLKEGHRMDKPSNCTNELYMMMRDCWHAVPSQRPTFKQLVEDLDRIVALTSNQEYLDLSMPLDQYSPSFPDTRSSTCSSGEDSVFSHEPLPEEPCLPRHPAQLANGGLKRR
Tyrosine-protein kinase Lyn, sequence (P07948 whole entry): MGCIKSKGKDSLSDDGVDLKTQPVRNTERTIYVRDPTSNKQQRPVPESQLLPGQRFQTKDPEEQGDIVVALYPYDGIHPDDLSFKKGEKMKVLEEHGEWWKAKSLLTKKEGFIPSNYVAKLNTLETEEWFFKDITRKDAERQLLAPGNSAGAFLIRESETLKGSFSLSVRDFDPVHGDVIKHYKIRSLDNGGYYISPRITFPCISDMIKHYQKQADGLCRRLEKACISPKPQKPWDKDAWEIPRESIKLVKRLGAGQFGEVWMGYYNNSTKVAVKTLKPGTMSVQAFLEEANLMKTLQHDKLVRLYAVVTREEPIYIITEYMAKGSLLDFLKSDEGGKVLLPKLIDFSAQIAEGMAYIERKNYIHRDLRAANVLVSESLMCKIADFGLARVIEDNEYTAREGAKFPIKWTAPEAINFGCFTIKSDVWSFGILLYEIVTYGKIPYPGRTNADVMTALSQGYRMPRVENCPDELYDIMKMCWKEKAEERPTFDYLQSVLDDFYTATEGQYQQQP
Vascular endothelial growth factor receptor 1, sequence (P17948 whole entry, the tested form may be a part): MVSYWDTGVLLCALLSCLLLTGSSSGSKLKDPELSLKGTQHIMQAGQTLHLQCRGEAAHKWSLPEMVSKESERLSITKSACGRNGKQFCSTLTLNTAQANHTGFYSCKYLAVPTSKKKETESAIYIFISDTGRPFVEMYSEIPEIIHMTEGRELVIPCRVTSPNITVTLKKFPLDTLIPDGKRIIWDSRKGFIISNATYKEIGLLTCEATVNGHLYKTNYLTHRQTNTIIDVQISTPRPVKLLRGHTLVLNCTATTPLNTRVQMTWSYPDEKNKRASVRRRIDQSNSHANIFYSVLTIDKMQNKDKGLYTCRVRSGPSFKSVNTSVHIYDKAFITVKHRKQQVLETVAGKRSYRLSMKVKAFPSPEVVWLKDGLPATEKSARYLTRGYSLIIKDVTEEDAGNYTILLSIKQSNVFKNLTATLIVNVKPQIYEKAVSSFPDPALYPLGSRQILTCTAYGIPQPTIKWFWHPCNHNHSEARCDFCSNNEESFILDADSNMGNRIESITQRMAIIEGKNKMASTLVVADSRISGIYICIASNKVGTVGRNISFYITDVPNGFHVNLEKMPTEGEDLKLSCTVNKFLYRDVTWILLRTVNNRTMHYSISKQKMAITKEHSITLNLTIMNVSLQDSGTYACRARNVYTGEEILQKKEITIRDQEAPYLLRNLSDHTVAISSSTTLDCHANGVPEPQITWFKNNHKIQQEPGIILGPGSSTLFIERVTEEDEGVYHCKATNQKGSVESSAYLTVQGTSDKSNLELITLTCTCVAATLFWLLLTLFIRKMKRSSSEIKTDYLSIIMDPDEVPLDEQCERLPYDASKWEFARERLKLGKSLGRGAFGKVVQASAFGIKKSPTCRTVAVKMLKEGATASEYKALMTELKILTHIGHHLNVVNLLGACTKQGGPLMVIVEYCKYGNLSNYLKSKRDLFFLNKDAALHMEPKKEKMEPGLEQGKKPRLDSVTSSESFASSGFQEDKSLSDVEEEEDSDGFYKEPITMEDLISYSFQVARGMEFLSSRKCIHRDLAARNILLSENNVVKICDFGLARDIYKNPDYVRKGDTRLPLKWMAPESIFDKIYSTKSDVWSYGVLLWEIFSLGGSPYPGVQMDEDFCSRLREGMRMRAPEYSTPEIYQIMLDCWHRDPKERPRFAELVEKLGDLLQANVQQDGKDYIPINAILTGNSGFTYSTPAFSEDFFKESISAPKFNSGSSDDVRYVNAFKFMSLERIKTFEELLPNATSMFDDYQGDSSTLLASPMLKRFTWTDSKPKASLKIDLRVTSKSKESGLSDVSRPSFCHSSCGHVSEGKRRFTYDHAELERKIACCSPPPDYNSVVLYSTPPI
Cyclin-dependent kinase 4, sequence (P11802 whole entry): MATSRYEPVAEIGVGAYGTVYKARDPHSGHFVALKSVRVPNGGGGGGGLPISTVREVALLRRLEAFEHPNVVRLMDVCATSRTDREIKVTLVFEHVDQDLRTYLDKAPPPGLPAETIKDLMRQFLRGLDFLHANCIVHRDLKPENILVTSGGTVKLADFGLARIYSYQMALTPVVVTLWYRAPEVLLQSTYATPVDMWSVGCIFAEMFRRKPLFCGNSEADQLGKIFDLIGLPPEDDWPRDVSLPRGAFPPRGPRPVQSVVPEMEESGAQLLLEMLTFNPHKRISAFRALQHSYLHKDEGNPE

In the case of `COC(=O)c1ccc2c(c1)NC(=O)/C2=C(\Nc1ccc(-n2c(C)ccc2CN2CCN(C)CC2)cc1)c1ccccc1`, the inhibition in vivo at 100 mg/kg [1] was 13.4%, the inhibition [2] was “inactive” and the inhibition [3] was “Active”. The Activity [4] was “Dose-dependent effect”, the Activity [5] was 16.86% and the inhibition [6] was “Active”. The Activity [7] was 3.09%, the Activity [8] was 2.41% and the pIC50 [9] was 7.51. For the same molecule, the Activity [10] was 2.76%, the inhibition [11] was “Active” and the Activity [12] was 61.54%. The Activity [13] was 1.81%, the inhibition [14] was “Dose-dependent effect” and the Activity [15] was 88.27%. The inhibition at 1 µM [16] was 100%, the pIC50 [17] was 7.64 and the Activity [18] was “Dose-dependent effect”. The Activity [19] was 9.06%, the Activity [20] was “Dose-dependent effect” and the pIC50 [21] was under 6.00. For the same molecule, the Activity [22] was “Non-Toxic”, the viability at 1 µM [23] was 62.9% and the inhibition [24] was “Dose-dependent effect”. The viability at 0.3 µM [25] was 73.5%, the pIC50 [26] was 7.80 and the Activity [27] was 16.52%. The Activity [28] was 4.52%, the Activity [29] was 3.58% and the CLint scaled [30] was 436 mL/min/kg.
